Experimental data published in ChEMBL document CHEMBL1139369, “Discovery and structure-activity relationship of P1-P3 ketoamide derived macrocyclic inhibitors of hepatitis C virus NS3 protease” (J Med Chem, 2009).
Activity calls are given as the source filed them. The rule behind the calls is not given here.

Experiments:
[1] = Binding affinity to HCV NS3 protease; parameters: species or system Hepacivirus hominis
[2] = system: Hepatitis C virus; experiment: Antiviral activity against HCV by genotype 1 replicon based cellular assay; format: functional, Hepacivirus hominis
[3] = (§1) AUC (0 to 6 hrs) in rat at 10 mg/kg, po; format: ADME, organism-based, Plasma; parameters: time < 6 hr, dose 10 mg/kg, route oral; details: plasma
Method in brief: (§2)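 Rapid rat assay: oral dosing at 10 mg/kg in 0.4% HPMC. Blood drawn periodically and pooled; plasma AUC calculated over 0–6 h.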

[4] = AUC (0 to 6 hrs) in rat at 5 mg/kg, po; format: ADME, organism-based; parameters: time < 6 hr, dose 5 mg/kg, route oral; details: plasma
Method in brief: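 Rapid rat plasma-level assay with oral dosing at 5 mg/kg in 0.4% HPMC; plasma exposure expressed as AUC.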

[5] = Ratio of Ki for human neutrophil elastase to Ki for HCV NS3 protease
Method in brief: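 Selectivity index: Ki* against human neutrophil elastase divided by Ki* against HCV NS3 protease, both from enzyme binding measurements.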

[6] = system: Rattus norvegicus; experiment: as §1; format: ADME, organism-based, Plasma; parameters: time < 6 hr, dose 10 mg/kg, route oral; details: in vivo, 6 h; method in brief: as §2

| SMILES | Ki [1] [nM] | EC90 [2] [nM] | AUC(0-t) at 6 h [3] [µM·h] | also measured |
| --- | --- | --- | --- | --- |
| C=CCNC(=O)C(=O)[C@@H]1CCCCCCCCC[C@H](NC(=O)N[C@H](CN2Cc3sccc3S2(=O)=O)C(C)(C)C)C(=O)N2C[C@@H]3[C@H]([C@H]2C(=O)N1)C3(C)C | 7 | 150 | 0.84 |  |
| CC(C)(C)OC(=O)[C@@H](NC(=O)N[C@H]1CCCCCCCCCC[C@@H](C(=O)C(N)=O)NC(=O)[C@@H]2[C@H]3[C@@H](CN2C1=O)C3(C)C)C(C)(C)C | 37 | 400 |  |  |
| C=CCNC(=O)C(=O)[C@@H]1CCCCCCCCC[C@H](NC(=O)N[C@H](CN(C)S(=O)(=O)N(C)C)C(C)(C)C)C(=O)N2C[C@@H]3[C@H]([C@H]2C(=O)N1)C3(C)C | 13 | 60 |  | AUC(0-t) at 6 h [4]: 1.04 µM·h |
| CN(C)C(=O)[C@@H](NC(=O)CNC(=O)C(=O)[C@@H]1CCCCCCCCCC[C@H](NC(=O)NC(C)(C)C)C(=O)N2C[C@@H]3[C@H]([C@H]2C(=O)N1)C3(C)C)c1ccccc1 | 6 | 1000 |  | Ratio Ki [5]: 980 |
| C=CCNC(=O)C(=O)[C@@H]1CCCCCCCCC[C@H](NC(=O)N[C@H](CN(C)S(C)(=O)=O)C(C)(C)C)C(=O)N2C[C@@H]3[C@H]([C@H]2C(=O)N1)C3(C)C | 3 | 55 | 0.36 |  |
| C=CCNC(=O)C(=O)[C@@H]1CCCCCCCCC[C@H](NC(=O)N[C@H](CN2CCC(C)(C)CC2=O)C(C)(C)C)C(=O)N2C[C@@H]3[C@H]([C@H]2C(=O)N1)C3(C)C | 2 | 20 | 1.5 |  |
| C=CCNC(=O)C(=O)[C@@H]1CCCCCCCCC[C@H](NC(=O)N[C@H](C(=O)C2CC2)C2CCCCC2)C(=O)N2C[C@@H]3[C@H]([C@H]2C(=O)N1)C3(C)C | 6 | 280 |  | Activity [6]: Not Active |
| C=CCCCC[C@H](NC(=O)[C@@H]1[C@H]2[C@@H](CN1C(=O)[C@H](CCCCC=C)NC(=O)OC(C)(C)C)C2(C)C)C(=O)C(N)=O | 250 |  |  |  |
| CN(C[C@@H](NC(=O)N[C@H]1CCCCCCCCC[C@@H](C(=O)C(N)=O)NC(=O)[C@@H]2[C@H]3[C@@H](CN2C1=O)C3(C)C)C(C)(C)C)S(=O)(=O)c1cccs1 | 2 | 70 |  |  |
| CC(C)(C)OC(=O)N[C@H]1CCCCCCCCCC[C@@H](C(=O)C(=O)NCC(=O)NCc2ccccc2)NC(=O)[C@@H]2[C@H]3[C@@H](CN2C1=O)C3(C)C | 89 | 2000 |  |  |
| CC(C)(C)NC(=O)N[C@H]1CCCCCCCCCC[C@@H](C(=O)C(N)=O)NC(=O)[C@H]2[C@H]3[C@@H](CN2C1=O)C3(C)C | 59 | 1000 |  |  |
| C=CCNC(=O)C(=O)[C@@H]1CCCCCCCCC[C@H](NC(=O)N[C@H](CN(C)S(=O)(=O)c2ccccn2)C(C)(C)C)C(=O)N2CC3C([C@H]2C(=O)N1)C3(C)C (single isomer, unassigned) | 7 | 90 | 0.84 |  |
| C=CCNC(=O)C(=O)[C@@H]1CCCCCCCCC[C@H](NC(=O)N[C@H](CN2C(=O)CN(C)CC2=O)C(C)(C)C)C(=O)N2CC3C([C@H]2C(=O)N1)C3(C)C (single isomer, unassigned) | 4 | 30 | 0.28 |  |
| CCCNC(=O)C(=O)[C@@H]1CCCCCCCCC[C@H](NC(=O)N[C@H](CN(C)S(=O)(=O)c2cccs2)C(C)(C)C)C(=O)N2CC3C([C@H]2C(=O)N1)C3(C)C (single isomer, unassigned) | 14 |  |  |  |
| CN(C)C(=O)[C@@H](NC(=O)CNC(=O)C(=O)[C@@H]1CCCCCCCCCC[C@H](NC(=O)OC(C)(C)C)C(=O)N2CC3C([C@H]2C(=O)N1)C3(C)C)c1ccccc1 (single isomer, unassigned) | 6 | 600 |  | Ratio Ki [5]: 780 |
| CN(C[C@@H](NC(=O)N[C@H]1CCCCCCCCC[C@@H](C(=O)C(=O)NCC2CC2)NC(=O)[C@@H]2C3C(CN2C1=O)C3(C)C)C(C)(C)C)S(=O)(=O)c1cccs1 (single isomer, unassigned) | 21 |  | 0.4 |  |
| C=CCNC(=O)C(=O)[C@@H]1CCCCCCCCC[C@H](NC(=O)N[C@H](CN2C(=O)CC(C)(C)CC2=O)C(C)(C)C)C(=O)N2CC3C([C@H]2C(=O)N1)C3(C)C (single isomer, unassigned) | 2 | 20 | 1.1 |  |
| CN(C)C(=O)[C@@H](NC(=O)CNC(=O)C(=O)[C@@H]1CCCC/C=C/CCCC[C@H](NC(=O)OC(C)(C)C)C(=O)N2CC3C([C@H]2C(=O)N1)C3(C)C)c1ccccc1 (single isomer, unassigned) | 5 | 300 |  | Ratio Ki [5]: 1400 |
| C=CCNC(=O)C(=O)[C@@H]1CCCCCCCCC[C@H](NC(=O)N[C@H](CN2C(=O)c3ccccc3C2=O)C(C)(C)C)C(=O)N2CC3C([C@H]2C(=O)N1)C3(C)C (single isomer, unassigned) | 16 | 100 | 1.2 |  |
| CC1(NC(=O)N[C@H]2CCCCCCCCCC[C@@H](C(=O)C(N)=O)NC(=O)[C@@H]3C4C(CN3C2=O)C4(C)C)CCCCC1 (single isomer, unassigned) | 36 | 400 |  |  |
| C=CCNC(=O)C(=O)[C@@H]1CCCCCCCCC[C@H](NC(=O)N[C@H](CN(C)S(=O)(=O)c2cccs2)C(C)(C)C)C(=O)N2CC3C([C@H]2C(=O)N1)C3(C)C (single isomer, unassigned) | 5 |  | 1.26 |  |
| C=CCNC(=O)C(=O)[C@@H]1CCCCCCCCC[C@H](NC(=O)N[C@H](C(=O)C2CC2)C(C)C)C(=O)N2CC3C([C@H]2C(=O)N1)C3(C)C (single isomer, unassigned) | 20 | 480 |  | Activity [6]: Not Active |
| CCNC(=O)C(=O)[C@@H]1CCCCCCCCC[C@H](NC(=O)N[C@H](CN(C)S(=O)(=O)c2cccs2)C(C)(C)C)C(=O)N2CC3C([C@H]2C(=O)N1)C3(C)C (single isomer, unassigned) | 10 |  |  |  |
| C=CCNC(=O)C(=O)[C@@H]1CCCCCCCCC[C@H](NC(=O)N[C@H](CN2C(=O)C3CCC(C3)C2=O)C(C)(C)C)C(=O)N2CC3C([C@H]2C(=O)N1)C3(C)C (single isomer, unassigned) | 3 | 15 | 0.31 |  |
| CC(C)(C)NC(=O)C(=O)[C@@H]1CCCCCCCCCC[C@H](NC(=O)OC(C)(C)C)C(=O)N2CC3C([C@H]2C(=O)N1)C3(C)C (single isomer, unassigned) | 6000 |  |  | Activity ([2]; Hepacivirus hominis): inactive |
| CN(C[C@@H](NC(=O)N[C@H]1CCCCCCCCC[C@@H](C(=O)C(N)=O)NC(=O)[C@@H]2C3C(CN2C1=O)C3(C)C)C(C)(C)C)S(C)(=O)=O (single isomer, unassigned) | 3 | 250 |  |  |
| CC1(C)C2CN3C(=O)[C@@H](NC(=O)N[C@H](C(=O)C4CC4)C4CCCCC4)CCCCCCCCC[C@@H](C(=O)C(N)=O)NC(=O)[C@@H]3C21 (single isomer, unassigned) | 11 | 180 |  |  |
| CC(C)[C@H](NC(=O)N[C@H]1CCCCCCCCC[C@@H](C(=O)C(N)=O)NC(=O)[C@@H]2C3C(CN2C1=O)C3(C)C)C(=O)C1CC1 (single isomer, unassigned) | 11 | 100 |  |  |
| CC(C)(C)OC(=O)N[C@H]1CCCCCCCCCC[C@@H](C(=O)C(N)=O)NC(=O)[C@@H]2C3C(CN2C1=O)C3(C)C (single isomer, unassigned) | 59 | 900 |  |  |
| CC(C)(C)NC(=O)N[C@H](C(=O)N1CC2C([C@H]1C(=O)NC(CC1CCC1)C(=O)C(N)=O)C2(C)C)C(C)(C)C (single isomer, unassigned) [BOCEPREVIR] | 14 | 350 |  | Ratio Ki [5]: 2200 |
